# Measured values published in article PMC10694493 (Cell Reports Methods, 2023).
# B1: apo-Mb: apo-myoglobin, 16.9 kDa amphitropic protein, Sigma-Aldrich (protein, UniProt P68082 2-154, looked up)
# Myoglobin: GLSDGEWQQVLNVWGKVEADIAGHGQEVLIRLFTGHPETLEKFDKFKHLKTEAEMKASEDLKKHGTVVLTALGGILKKKGHHEAELKPLAQSHATKHKIPIKYLEFISDAIIHVLHSKHPGDFGADAQGAMTKALELFRNDIAAKYKELGFQG
# modifications: heme-free
# Test: B2LiVe 1D-1H amide-selective NMR, solution-to-membrane partitioning
# Type: binding
# Conditions: POPC:POPG 9:1 LUV; 3 μM protein; pH 4.2
# How it was run: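 Test protein held constant while POPC:POPG 9:1 LUV (reverse-phase evaporation, 40 mM stock, extruded through 1.2 μm filters) are titrated from 0 to 2 mM. Buffer: 20 mM HEPES-Na, 20 mM NaCl, 5% D2O, 25°C. 1D amide-selective HET-SOFAST 1H spectra at 800 MHz, PC9 120° pulse centred at 9.5 ppm. Fraction in solution is taken from the amide integral after subtracting the highest-lipid vesicle spectrum.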
molecule,measurement,value
B1,NMR signal remaining at the highest lipid concentration,completely disappears
